# According to ChEMBL document CHEMBL2203235, “Optimization of a natural product-based class of γ-secretase modulators” (J Med Chem, 2012):
# What was measured:
# [1] = Modulation of gamma secretase in CHO-2B7 cells assessed as reduction in amyloid beta 40 level after 5 hrs by MSD ELISA; format: cell-based; settings: Cricetulus griseus, CHO-2B7, 5 h
# [2] = Metabolic stability in human liver microsomes assessed as compound remaining at 1 uM at 60 mins by LC/MS/MS analysis in absence of NADPH; format: ADME, Microsome; settings: liver microsomes, read-out: Stability
# Procedure, shortened: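 Human liver microsomes were run without NADPH as a qualitative read of susceptibility to enzymatic hydrolysis. The read-out was percent parent remaining at 60 min.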
# [3] = Modulation of gamma secretase in CHO-2B7 cells assessed as reduction in amyloid beta 42 level after 5 hrs by MSD ELISA; format: cell-based; settings: Cricetulus griseus, CHO-2B7, 5 h
# Liver microsomes = test: Metabolic stability in human liver microsomes at 1 uM after 60 mins by LC/MS/MS analysis; settings: 1 h
SMILES,IC50 [1],"remaining at 1 h, 1 µM [2]",IC50 [3],Stability (Liver microsomes)
CC(C)[C@@H](OC(=O)N(C)C)[C@H]1C[C@@H](C)[C@H]2[C@H](O1)[C@H](O)[C@@]1(C)[C@@H]3CC[C@H]4C(C)(C)[C@@H](OC(=O)NC5CNC5)CC[C@@]45C[C@@]35CC[C@]21C,9500 nM,113%,300 nM,
CC(C)[C@@H](OC(N)=O)[C@H]1C[C@@H](C)[C@H]2[C@H](O1)[C@H](O)[C@@]1(C)[C@@H]3CC[C@H]4C(C)(C)[C@@H](O[C@H]5CNCCO5)CC[C@@]45C[C@@]35CC[C@]21C,1700 nM,108%,650 nM,
CC(C)O[C@@H]([C@H]1C[C@@H](C)[C@H]2[C@H](O1)[C@H](O)[C@@]1(C)[C@@H]3CC[C@H]4C(C)(C)[C@@H](O[C@H]5CN(C6COC6)CCO5)CC[C@@]45C[C@@]35CC[C@]21C)C(C)(C)O,2800 nM,105%,440 nM,
CC(=O)O[C@@H]([C@H]1C[C@@H](C)[C@H]2[C@H](O1)[C@H](O)[C@@]1(C)[C@@H]3CC[C@H]4C(C)(C)[C@@H](OC(=O)N5CCC5)CC[C@@]45C[C@@]35CC[C@]21C)C(C)(C)O,15000 nM,17%,510 nM,
CCO[C@H](C(C)C)[C@H]1C[C@@H](C)[C@H]2[C@H](O1)[C@H](O)[C@@]1(C)[C@@H]3CC[C@H]4C(C)(C)[C@@H](O)CC[C@@]45C[C@@]35CC[C@]21C,,85%,4400 nM,
CCO[C@@H]([C@H]1C[C@@H](C)[C@H]2[C@H](O1)[C@H](O)[C@@]1(C)[C@@H]3CC[C@H]4C(C)(C)[C@@H](OC(=O)N5CC[C@@H](C(=O)O)C5)CC[C@@]45C[C@@]35CC[C@]21C)C(C)(C)O,14000 nM,,540 nM,Stable
CCO[C@@H]([C@H]1C[C@@H](C)[C@H]2[C@H](O1)[C@H](O)[C@@]1(C)[C@@H]3CC[C@H]4C(C)(C)[C@@H](O[C@H]5CN(CCO)CCO5)CC[C@@]45C[C@@]35CC[C@]21C)C(C)(C)O,3700 nM,,260 nM,Stable
CC(C)[C@@H](OC(=O)N1CCC1)[C@H]1C[C@@H](C)[C@H]2[C@H](O1)[C@H](O)[C@@]1(C)[C@@H]3CC[C@H]4C(C)(C)[C@@H](OC(=O)NCCNS(=O)(=O)C(F)(F)F)CC[C@@]45C[C@@]35CC[C@]21C,11000 nM,,1500 nM,Stable
CCO[C@@H]([C@H]1C[C@@H](C)[C@H]2[C@H](O1)[C@H](O)[C@@]1(C)[C@@H]3CC[C@H]4C(C)(C)[C@@H](O[C@H]5CN(CC)CCO5)CC[C@@]45C[C@@]35CC[C@]21C)C(C)(C)O,2700 nM,,210 nM,Stable
CCO[C@@H]([C@H]1C[C@@H](C)[C@H]2[C@H](O1)[C@H](O)[C@@]1(C)[C@@H]3CC[C@H]4C(C)(C)[C@@H](O[C@H]5CN(CCC(=O)O)CCO5)CC[C@@]45C[C@@]35CC[C@]21C)C(C)(C)O,9600 nM,,310 nM,Stable
CCO[C@@H]([C@H]1C[C@@H](C)[C@H]2[C@H](O1)[C@H](O)[C@@]1(C)[C@@H]3CC[C@H]4C(C)(C)[C@@H](O[C@H]5CN(CCN(C)C)CCO5)CC[C@@]45C[C@@]35CC[C@]21C)C(C)(C)O,3200 nM,,130 nM,Stable
CCO[C@@H]([C@H]1C[C@@H](C)[C@H]2[C@H](O1)[C@H](O)[C@@]1(C)[C@@H]3CC[C@H]4C(C)(C)[C@@H](OC(=O)N[C@@H]5CCNC5=O)CC[C@@]45C[C@@]35CC[C@]21C)C(C)(C)O,2500 nM,,140 nM,Stable
CC(C)[C@@H](OC(=O)N1CCC1)[C@H]1C[C@@H](C)[C@H]2[C@H](O1)[C@H](O)[C@@]1(C)[C@@H]3CC[C@H]4C(C)(C)[C@@H](OC(=O)NC5CN(C)C5)CC[C@@]45C[C@@]35CC[C@]21C,6500 nM,,170 nM,Stable
CC(C)[C@@H](OC(=O)N1CCC1)[C@H]1C[C@@H](C)[C@H]2[C@H](O1)[C@H](O)[C@@]1(C)[C@@H]3CC[C@H]4C(C)(C)[C@@H](OC(=O)NCCC(=O)O)CC[C@@]45C[C@@]35CC[C@]21C,13000 nM,,610 nM,Stable
CCO[C@@H]([C@H]1C[C@@H](C)[C@H]2[C@H](O1)[C@H](O)[C@@]1(C)[C@@H]3CC[C@H]4C(C)(C)[C@@H](O[C@H]5CN(CCCC(=O)O)CCO5)CC[C@@]45C[C@@]35CC[C@]21C)C(C)(C)O,6500 nM,,630 nM,Stable
CC(C)[C@@H](OC(=O)N1CCC1)[C@H]1C[C@@H](C)[C@H]2[C@H](O1)[C@H](O)[C@@]1(C)[C@@H]3CC[C@H]4C(C)(C)[C@@H](OC(=O)N[C@@H]5CCNC5=O)CC[C@@]45C[C@@]35CC[C@]21C,5900 nM,,180 nM,Stable
CC(C)[C@@H](OC(=O)N1CCC1)[C@H]1C[C@@H](C)[C@H]2[C@H](O1)[C@H](O)[C@@]1(C)[C@@H]3CC[C@H]4C(C)(C)[C@@H](OC(=O)NCCCC(=O)O)CC[C@@]45C[C@@]35CC[C@]21C,7200 nM,,280 nM,Stable
CC(C)[C@@H](OC(=O)N1CCC1)[C@H]1C[C@@H](C)[C@H]2[C@H](O1)[C@H](O)[C@@]1(C)[C@@H]3CC[C@H]4C(C)(C)[C@@H](O[C@H]5CN(C6COC6)CCO5)CC[C@@]45C[C@@]35CC[C@]21C,11000 nM,,560 nM,Stable
CC(C)[C@@H](OC(=O)N1CCC1)[C@H]1C[C@@H](C)[C@H]2[C@H](O1)[C@H](O)[C@@]1(C)[C@@H]3CC[C@H]4C(C)(C)[C@@H](OC(=O)N[C@@H]5CCCNC5=O)CC[C@@]45C[C@@]35CC[C@]21C,6600 nM,,380 nM,Stable
CC(C)[C@@H](OC(=O)N1CCC1)[C@H]1C[C@@H](C)[C@H]2[C@H](O1)[C@H](O)[C@@]1(C)[C@@H]3CC[C@H]4C(C)(C)[C@@H](OC(=O)N(C)C)CC[C@@]45C[C@@]35CC[C@]21C,1400 nM,,1300 nM,Stable
CC(C)C(=O)N1CCO[C@@H](O[C@H]2CC[C@]34C[C@]35CC[C@]3(C)[C@@H]6[C@H](O[C@@H]([C@H](OC(=O)N7CCC7)C(C)C)C[C@H]6C)[C@H](O)[C@@]3(C)[C@@H]5CC[C@H]4C2(C)C)C1,11000 nM,,400 nM,Stable
CC(C)[C@@H](OC(=O)N1CCC1)[C@H]1C[C@@H](C)[C@H]2[C@H](O1)[C@H](O)[C@@]1(C)[C@@H]3CC[C@H]4C(C)(C)[C@@H](O[C@H]5CN(C)CCO5)CC[C@@]45C[C@@]35CC[C@]21C,8400 nM,,770 nM,Stable
CC(C)[C@@H](OC(=O)N1CCC1)[C@H]1C[C@@H](C)[C@H]2[C@H](O1)[C@H](O)[C@@]1(C)[C@@H]3CC[C@H]4C(C)(C)[C@@H](O[C@H]5CN(CCCC(=O)O)CCO5)CC[C@@]45C[C@@]35CC[C@]21C,7500 nM,,280 nM,Stable
CC(C)[C@@H](OC(=O)N1CCC1)[C@H]1C[C@@H](C)[C@H]2[C@H](O1)[C@H](O)[C@@]1(C)[C@@H]3CC[C@H]4C(C)(C)[C@@H](O[C@H]5CN([C@@H]6CCNC6=O)CCO5)CC[C@@]45C[C@@]35CC[C@]21C,15000 nM,,490 nM,Stable
CCO[C@@H]([C@H]1C[C@@H](C)[C@H]2[C@H](O1)[C@H](O)[C@@]1(C)[C@@H]3CC[C@H]4C(C)(C)[C@@H](O[C@H]5CN(CCF)CCO5)CC[C@@]45C[C@@]35CC[C@]21C)C(C)(C)O,4700 nM,,240 nM,Stable
CC(C)[C@@H](OC(=O)N1CCC1)[C@H]1C[C@@H](C)[C@H]2[C@H](O1)[C@H](O)[C@@]1(C)[C@@H]3CC[C@H]4C(C)(C)[C@@H](O[C@H]5CN(C(=O)CCC(=O)O)CCO5)CC[C@@]45C[C@@]35CC[C@]21C,7200 nM,,280 nM,Stable
CCO[C@@H]([C@H]1C[C@@H](C)[C@H]2[C@H](O1)[C@H](O)[C@@]1(C)[C@@H]3CC[C@H]4C(C)(C)[C@@H](O[C@H]5CN(C6CNC6)CCO5)CC[C@@]45C[C@@]35CC[C@]21C)C(C)(C)O,2400 nM,,100 nM,Stable
CCO[C@@H]([C@H]1C[C@@H](C)[C@H]2[C@H](O1)[C@H](O)[C@@]1(C)[C@@H]3CC[C@H]4C(C)(C)[C@@H](OC(=O)NCCN(C)C)CC[C@@]45C[C@@]35CC[C@]21C)C(C)(C)O,17000 nM,,240 nM,Stable
CCO[C@@H]([C@H]1C[C@@H](C)[C@H]2[C@H](O1)[C@H](O)[C@@]1(C)[C@@H]3CC[C@H]4C(C)(C)[C@@H](O[C@H]5CN(CCN6CCOC6=O)CCO5)CC[C@@]45C[C@@]35CC[C@]21C)C(C)(C)O,1900 nM,,150 nM,Stable
CC(C)[C@@H](OC(=O)N1CCC1)[C@H]1C[C@@H](C)[C@H]2[C@H](O1)[C@H](O)[C@@]1(C)[C@@H]3CC[C@H]4C(C)(C)[C@@H](OC(=O)N5CC(O)C5)CC[C@@]45C[C@@]35CC[C@]21C,8000 nM,,350 nM,Stable
